Measurements as given in ChEMBL document CHEMBL4354869, “pH-Dependent Grafting of Cancer Cells with Antigenic Epitopes Promotes Selective Antibody-Mediated Cytotoxicity” (J Med Chem, 2020).
Calls of active or inactive are those of the source. The calls are words filed in the database; no cut-off is given here.

What was measured:
[1] = system: MDA-MB-231; test: Induction of opsonization in human MDA-MB-231 cells assessed as increase in recruitment of anti-FITC antibody to cell surface at 1 uM measured after 5 to 10 mins at pH 6 to 7.4 by Alexa Fluor 647 conjugated anti-FITC antibody based flow cytometry; format: functional
In short: (§1)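 Cells in suspension (350000 MDA-MB-231) given 1 μM pH-adjusted conjugate for 5 or 10 min at 37 °C, pH 7.4 or 6.0, washed, then Alexa Fluor 647 anti-FITC mouse mAb in PBS/10% FBS 30 min at 4 °C, PFA-fixed. Flow cytometry, ≥3000 events; fold over pH 7.4 antibody-only cells; mean ± SEM, n = 3.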

[2] = system: Lipid bilayer; test: Binding affinity to POPC large unilamellar vesicle at 1:300 ratio measured after 30 mins at pH 5 to 7.4 by tryptophan fluorescence spectroscopic analysis
In short: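 Peptide (7 μM final, from 20 μM stock in 5 mM sodium phosphate pH 8.0) with extruded 100 nm POPC LUVs at 1:300; pH set with HCl, 30 min RT before tryptophan emission spectra were recorded.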

[3] = system: MDA-MB-231; test: Induction of opsonization in human MDA-MB-231 cells assessed as increase in recruitment of anti-FITC antibody to cell surface at 1 uM measured after 5 to 10 mins at pH 6 by Alexa Fluor 647 conjugated anti-FITC antibody based flow cytometry relative to pH 7.4; format: functional; in short: as §1
[4] = system: MDA-MB-231; test: Induction of opsonization in human MDA-MB-231 cells assessed as increase in recruitment of anti-FITC antibody to cell surface at 1 uM measured after 5 mins at pH 6 to 7.4 by Alexa Fluor 647 conjugated anti-FITC antibody based immunofluorescence microscopic analysis; format: functional
In short: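 Adherent MDA-MB-231 on poly-L-lysine coverslips given 1 μM conjugate for 5 min, 37 °C, pH 7.4 or 6.0, methanol-fixed, then Alexa Fluor 647 anti-FITC rabbit polyclonal at 30 μg/mL for 1 h at 37 °C, Hoechst nuclear stain; fluorescence microscopy, 20× objective.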

[5] = system: MDA-MB-231; test: (§2) Induction of antibody dependent cytotoxicity against human MDA-MB-231 cells assessed as cell lysis at 0.1 uM incubated for 5 mins at pH 6 followed by compound washout prior to anti-FITC antibody addition for 30 mins and subsequent human PBMC addition at 50:1 effector to target ratio measured after 4 hrs by LDH release assay relative to control; format: functional
In short: (§3)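 150000 target cells (MDA-MB-231; also LnCap, SK-OV-3 with haNK) treated with conjugate 5 min at 37 °C, pH 7.4 or 6.0, washed, 25 μg/mL anti-FITC rabbit polyclonal 30 min 4 °C, then 4 h at 37 °C with PBMCs at 50:1 (RPMI) or haNK at 5:1 (MEMα). LDH release; % lysis relative to antibody-only pH 7.4 cells; mean ± SEM, n = 3–12.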

[6] = system: MDA-MB-231; test: as §2, with “assessed as increase in cell lysis” for “assessed as cell lysis”, “relative to pH 7.4” for “relative to control”; format: functional; in short: as §3
[7] = system: MDA-MB-231; test: (§4) Induction of antibody dependent cytotoxicity against human MDA-MB-231 cells assessed as induction of cell lysis up to 1 uM incubated for 5 mins at pH 6 to 7.4 followed by compound washout prior to anti-FITC antibody addition for 30 mins and subsequent human haNK cell addition at 5:1 effector to target ratio measured after 4 hrs by LDH release assay; format: functional, cell-based; in short: as §3
[8] = system: LNCaP; test: as §4, with “LNCAP” for “MDA-MB-231”, “at” for “up to”; format: functional, cell-based; in short: as §3
[9] = system: SK-OV-3; test: as §4, with “SKOV3” for “MDA-MB-231”, “at” for “up to”; format: functional, cell-based; in short: as §3
[10] = system: MDA-MB-231; test: as §2, with “lysis at > 0.1 uM” for “lysis at 0.1 uM”, “release assay” for “release assay relative to control”; format: functional, cell-based; in short: as §3
[11] = system: MDA-MB-231; test: as §4, with “at >” for “up to”; format: functional, cell-based; in short: as §3
[12] = system: Lipid bilayer; test: Binding affinity to POPC large unilamellar vesicle at 1:300 ratio measured after 30 mins at pH 5 by circular dichroism spectroscopic analysis
In short: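 Peptide (20 μM stock in 5 mM sodium phosphate pH 8.0; 7 μM final) mixed with POPC LUVs (extruded, 100 nm pores) at 1:300, pH lowered with HCl, 30 min RT. Far-UV CD 260–200 nm in 0.1 cm cuvette, ≥5 scans averaged, liposome spectrum subtracted; expressed as mean residue molar ellipticity.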

Activity [2]	Activity [12]	Structure (SMILES)	Activity [1]	fold change (FC) [3]	Activity [4]	Activity [5] [%]	fold change (FC) [6]	Activity [7]	Activity [8]	Activity [9]	Activity [10]	Activity [11]
Active	–	CC[C@H](C)[C@H](NC(=O)[C@@H]1CCCN1C(=O)[C@H](CC(N)=O)NC(=O)[C@H](CCC(N)=O)NC(=O)[C@H](CCC(=O)O)NC(=O)[C@H](CSC1CC(=O)N(CCC(=O)NOCCOCCOCCOCCOCCOCCOCCOCCOCCOCCOCCOCCC(=O)NCCCNC(=O)c2ccc(-c3c4ccc(=O)cc-4oc4cc(O)ccc34)c(C(=O)O)c2)C1=O)NCC(N)=O)C(=O)N[C@@H](Cc1ccc(O)cc1)C(=O)N[C@@H](Cc1c[nH]c2ccccc12)C(=O)N[C@@H](C)C(=O)N[C@@H](CCCNC(=N)N)C(=O)N[C@@H](Cc1ccc(O)cc1)C(=O)N[C@@H](C)C(=O)N[C@@H](CC(=O)O)C(=O)N[C@@H](Cc1c[nH]c2ccccc12)C(=O)N[C@@H](CC(C)C)C(=O)N[C@@H](Cc1ccccc1)C(=O)N[C@H](C(=O)N[C@H](C(=O)N1CCC[C@H]1C(=O)N[C@@H](CC(C)C)C(=O)N[C@@H](CC(C)C)C(=O)N[C@@H](CC(C)C)C(=O)N[C@@H](CC(C)C)C(=O)N[C@@H](CC(=O)O)C(=O)N[C@@H](CC(C)C)C(=O)N[C@@H](C)C(=O)N[C@@H](CC(C)C)C(=O)N[C@@H](CC(C)C)C(=O)N[C@H](C(=O)N[C@@H](CC(=O)O)C(=O)N[C@@H](C)C(=O)N[C@@H](CC(=O)O)C(=O)N[C@@H](CCC(=O)O)C(=O)NCC(=O)N[C@H](C(=O)NCC(N)=O)[C@@H](C)O)C(C)C)[C@@H](C)O)[C@@H](C)O (some centres not stated)	Active	5.4	Active	40	2	Active	Active	Active	inactive	inactive
Active	–	CC[C@H](C)[C@H](NC(=O)[C@@H]1CCCN1C(=O)[C@H](CC(N)=O)NC(=O)[C@H](CCC(N)=O)NC(=O)[C@H](CCC(=O)O)NC(=O)[C@H](CSC1CC(=O)N(CCC(=O)NOCCOCCOCCOCCOCCOCCOCCOCCOCCOCCOCCOCCC(=O)NCCCNC(=O)c2ccc(-c3c4ccc(=O)cc-4oc4cc(O)ccc34)c(C(=O)O)c2)C1=O)NCC(N)=O)C(=O)N[C@@H](Cc1ccc(O)cc1)C(=O)N[C@@H](Cc1c[nH]c2ccccc12)C(=O)N[C@@H](C)C(=O)N[C@@H](CCCNC(=N)N)C(=O)N[C@@H](Cc1ccc(O)cc1)C(=O)N[C@@H](C)C(=O)N[C@@H](CC(=O)O)C(=O)N[C@@H](Cc1c[nH]c2ccccc12)C(=O)N[C@@H](CC(C)C)C(=O)N[C@@H](Cc1ccccc1)C(=O)N[C@H](C(=O)N[C@H](C(=O)N1CCC[C@H]1C(=O)N[C@@H](CC(C)C)C(=O)N[C@@H](CC(C)C)C(=O)N[C@@H](CC(C)C)C(=O)N[C@@H](CC(C)C)C(=O)N[C@@H](CCC(=O)O)C(=O)N[C@@H](CC(C)C)C(=O)N[C@@H](C)C(=O)N[C@@H](CC(C)C)C(=O)N[C@@H](CC(C)C)C(=O)N[C@H](C(=O)N[C@@H](CC(=O)O)C(=O)N[C@@H](C)C(=O)N[C@@H](CC(=O)O)C(=O)N[C@@H](CCC(=O)O)C(=O)NCC(=O)N[C@H](C(=O)NCC(N)=O)[C@@H](C)O)C(C)C)[C@@H](C)O)[C@@H](C)O (some centres not stated)	Active	2.9	–	–	–	–	–	–	–	–
Active	Active	CC[C@H](C)[C@H](NC(=O)[C@@H]1CCCN1C(=O)[C@H](CC(N)=O)NC(=O)[C@H](CCC(N)=O)NC(=O)[C@H](CCC(=O)O)NC(=O)[C@H](CSC1CC(=O)N(CCC(=O)NOCCOCCOCCOCCOCCOCCOCCOCCOCCOCCOCCOCCOCCOCCOCCOCCOCCOCCOCCOCCOCCOCCOCCOCCC(=O)NCCCNC(=O)c2ccc(-c3c4ccc(=O)cc-4oc4cc(O)ccc34)c(C(=O)O)c2)C1=O)NCC(N)=O)C(=O)N[C@@H](Cc1ccc(O)cc1)C(=O)N[C@@H](Cc1c[nH]c2ccccc12)C(=O)N[C@@H](C)C(=O)N[C@@H](CCCNC(=N)N)C(=O)N[C@@H](Cc1ccc(O)cc1)C(=O)N[C@@H](C)C(=O)N[C@@H](CC(=O)O)C(=O)N[C@@H](Cc1c[nH]c2ccccc12)C(=O)N[C@@H](CC(C)C)C(=O)N[C@@H](Cc1ccccc1)C(=O)N[C@H](C(=O)N[C@H](C(=O)N1CCC[C@H]1C(=O)N[C@@H](CC(C)C)C(=O)N[C@@H](CC(C)C)C(=O)N[C@@H](CC(C)C)C(=O)N[C@@H](CC(C)C)C(=O)N[C@@H](CC(=O)O)C(=O)N[C@@H](CC(C)C)C(=O)N[C@@H](C)C(=O)N[C@@H](CC(C)C)C(=O)N[C@@H](CC(C)C)C(=O)N[C@H](C(=O)N[C@@H](CC(=O)O)C(=O)N[C@@H](C)C(=O)N[C@@H](CC(=O)O)C(=O)N[C@@H](CCC(=O)O)C(=O)NCC(=O)N[C@H](C(=O)NCC(N)=O)[C@@H](C)O)C(C)C)[C@@H](C)O)[C@@H](C)O (some centres not stated)	Active	–	–	–	–	–	–	–	–	–
